Here are results for two molecules from PMC3000965 (The Journal of Biological Chemistry, 2010).

Usually EC50 stands for the concentration needed to bring the measured effect to its halfway point. The term GI50 denotes the concentration giving 50% growth inhibition.

One series concerns Hsp90 in SK-BR-3 lysates. The series can be described thus: Dissociation of [3H]17-AAG from Hsp90 in SK-BR-3 lysates. The settings on record: 4 °C. The series is classed as binding, human.
In series [1] the test system is Purified Hela Hsp90. Description: Association of [3H]17-AAG to purified Hsp90. The series is classed as binding, human.
The test system of series [2] is Purified Hela Hsp90. Description: Dissociation of [3H]17-AAG from purified Hsp90. The series is classed as binding, human.
The subject of series [3] is Hsp90 in SK-BR-3 cell lysate. The series can be described thus: Association of [3H]17-AAG to Hsp90 in SK-BR-3 lysate. The settings on record: 4 °C, 10 μM 17-AAG. The series is classed as binding, human.
A further series deals with Hsp90 in H1650 cells. The series can be described thus: Hsp90 occupancy in H1650 cells. Type of series: cell-based, human. The settings on record: read-out: Hsp90 occupancy (EC50); H1650, 6 h incubation. The essentials:
(§1)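 Cells were grown to 95% confluency and treated with test compound (0.01–10 μM) for 6 h at 37 °C. They were washed in cold PBS and lysed by freeze/thaw in binding buffer (20 mM Hepes pH 7.3, KCl, MgCl, EDTA, TCEP). Unbound drug was removed on prechilled spin columns. […], with total Hsp90 quantified by immunoblot against recombinant α/β standards. Average of two experiments.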

The next series concerns Hsp90 in RS4;11 cells. The series can be described thus: Hsp90 occupancy in RS4. The series is classed as cell-based, human. The settings on record: read-out: Hsp90 occupancy (EC50); RS4;11, 6 h incubation. The essentials:
as §1

A further series deals with H1975 cells. Description: Cell growth inhibition. The settings on record: Homo sapiens, NCI-H1975, 72 h, read-out: Cell growth inhibition (GI50). Type of series: cell-based. In a few lines:
(§2)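 Cells grown in RPMI 1640 with 10% FBS at 37 °C, 5% CO2. Seeded at 10,000 cells/well, held 24 h, then exposed to increasing concentrations of test compound for 72 h. Viability read by CellTiter-Glo luminescence and normalized to DMSO vehicle control to give GI50.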

Another series relates to Hsp90 in H1975 cells. Description: Hsp90 occupancy in H1975 cells. Type of series: cell-based, human. The note with it: read-out: Hsp90 occupancy (EC50); H1975, 6 h incubation. In a few lines: as §1
The test system of series [4] is Hsp90 in H1650 tumor xenografts. The series can be described thus: Hsp90 occupancy in H1650 tumor xenografts. Type of series: in vivo, mice. The note with it: 100 mg/kg single dose. In a few lines: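 Male athymic nude mice (6–8 weeks) carried flank xenografts from 1 × 10^7 H1650 cells. They received a single i.v. dose of test compound (100 mg/kg) and were sacrificed at time points from 1 to 48 h (n = 3; vehicle n = 2). Tumors were snap-frozen and powdered, and ~10 mg was homogenized in chilled binding buffer and clarified at 14,000 × g, 4 °C.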

Series [5] in a line: Plasma and tumor PK in H1650 tumor-bearing mice. Type of series: in vivo. The essentials: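 Nude mice bearing H1650 xenografts received a single i.v. dose of test compound (100 mg/kg). Plasma and tumors were collected at time points from 1 to 48 h (n = 3). Tumors were homogenized in ice-cold, nitrogen-sparged 1:1 acetonitrile : 150 mM citrate/EDTA/ascorbate, pH 3, then filtered and diluted 1:1 in citrate buffer with 25 ng/ml deuterated internal standard. Parent compound and two active metabolites were quantified by LC-MS/MS.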

A further series has as its system Hsp90 in SKOV-3 cells. The series can be described thus: Hsp90 occupancy in SKOV-3 cells. The series is classed as cell-based, human. The settings on record: read-out: Hsp90 occupancy (EC50); SKOV-3, 6 h incubation. The essentials:
as §1

For a further series, the system named is HER2. Description: HER2 client protein degradation by immunoblot in H1650 cells. Type of series: cell-based, human. In a few lines: (§3)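 H1650 cells were exposed to increasing concentrations of test compound for 6 h. They were lysed in RIPA buffer with protease inhibitors, protein was measured by BCA, and samples were run on 4–12% Bis-Tris SDS-PAGE and transferred to PVDF. Blots were probed with client-specific antibodies and detected by ECL. Bands were normalized to actin, and the fraction degraded was computed by densitometry against untreated samples.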

The test system of series [6] is mEGFR. Description: mEGFR client protein degradation by immunoblot in H1650 cells. Type of series: cell-based, human. The note with it: read-out: mEGFR degradation EC50, 6 h. The essentials:
as §3
For orientation: In western blotting, separated proteins are transferred to a membrane and probed.

A further series relates to cRaf. Description: cRaf client protein degradation by immunoblot in H1650 cells. Type of series: cell-based, human. The settings on record: 10 μM (highest concentration tested), 6 h. The essentials:
as §3

For a further series, the system named is H1650 cells. The series can be described thus: Cell growth inhibition. Type of series: cell-based. The settings on record: Homo sapiens, NCI-H1650, 72 h, read-out: Cell growth inhibition (GI50). In a few lines: as §2
The next series concerns SKOV-3 cells. The series can be described thus: Cell growth inhibition. Type of series: cell-based. The note with it: Homo sapiens, SK-OV-3, 72 h, read-out: Cell growth inhibition (GI50). In a few lines:
as §2

Series [7] relates to mEGFR. Description: mEGFR protein degradation in H1650 tumor xenografts. The series is classed as in vivo, mice. The settings on record: 100 mg/kg single dose. The essentials:
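Nude mice bearing H1650 flank xenografts received a single i.v. dose of test compound (100 mg/kg). They were sacrificed at time points from 1 to 48 h post dose (n = 3; vehicle n = 2). Tumors were snap-frozen in liquid nitrogen, stored at −80 °C, and EGFR protein levels in tumor tissue were assessed by immunoblot. Data are averages ± S.D.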

The next series has as its system Hsp90. The settings on record: cited from earlier work.
In a further series the test system is Akt. Description: Akt client protein degradation by immunoblot in H1650 cells. The series is classed as cell-based, human. The note with it: 10 μM (highest concentration tested), 6 h. The essentials:
as §3

For a further series, the system named is RS4;11 cells. Description: Cell growth inhibition. Type of series: cell-based. The settings on record: Homo sapiens, RS4-11, 72 h, read-out: Cell growth inhibition (GI50). The essentials: as §2

Take `C=CCNC1=C2C[C@@H](C)C[C@H](OC)[C@H](O)[C@@H](C)/C=C(\C)[C@H](OC(N)=O)[C@@H](OC)/C=C\C=C(/C)C(=O)NC(=CC1=O)C2=O` [17-AAG, 17-allylamino-17-demethoxygeldanamycin]: the dissociation half-life came to 36 h in the series with Hsp90 in SK-BR-3 lysates and 8 min in the series with Purified Hela Hsp90 [2] (37 °C). Also, the “rate of dissociation slower than rate of association” value with Purified Hela Hsp90 [1] (10 μM 17-AAG at 4 °C) is on record as around 100 fold. In addition, the “time at which drug binding reached equilibrium” value is recorded as at most 40 min with Purified Hela Hsp90 [1] (4 °C, 10 μM 17-AAG) and at most 130 min in series [3]. For the same molecule, the “association t½” value is 6 min in the series on Purified Hela Hsp90 [1] (4 °C, 10 μM 17-AAG, 100 nM Hsp90) and 19 min in [3] (∼100 nM Hsp90 in lysate). The “dissociation t½” value in the series with Purified Hela Hsp90 [2] (4 °C) was 1680 min.

Consider `C=CCNc1c(O)cc2c(O)c1C[C@@H](C)C[C@H](OC)[C@H](O)[C@@H](C)/C=C(\C)[C@H](OC(N)=O)[C@@H](OC)/C=C\C=C(/C)C(=O)N2` [IPI-504], for which the concentration giving a half-maximal response (EC50) in the series with Hsp90 in H1650 cells was determined as 30 nM; in the series on Hsp90 in RS4;11 cells it was 644 nM; in the series on Hsp90 in H1975 cells, 74 nM; with Hsp90 in SKOV-3 cells it was 44 nM; with HER2 (read-out: HER2 degradation EC50, 6 h) it was 11 nM; in the series with mEGFR [6], 213 nM. The concentration for 50% growth inhibition (GI50) was 51 nM in the series with H1975 cells, 37 nM in the series on H1650 cells, 52 nM with SKOV-3 cells and 2000 nM with RS4;11 cells. The “time by which Hsp90 occupancy declined to background levels” value in [4] is at most 48 h. Moreover, the “time up to which significant Hsp90 occupancy was observed” value in series [4] is on record as “up to 12 h”. Moreover, the “IPI-504 and its metabolites in plasma” value in [5] (24 h post dose, plasma) is listed as “barely detectable”. Further, the “IPI-504 and its metabolites in tumors” value in [5] (36 h post dose, 100 mg/kg, tumor) is reported as “high concentrations”. Moreover, the “tumor PK concentrations of IPI-504” value in series [5] (at 24 to 48 h, tumor) is around 1 µM. The same molecule gave an HER2 degraded in the series with HER2 (30 nM IPI-504, 6 h) above 90%. In the series with cRaf, this molecule showed a cRaf maximal degradation of at most 42%. In addition, the “time after which mEGFR protein degradation was observed” value in the series with mEGFR [7] was found to be 2 h. For the same molecule, in the series with mEGFR [7], the “time of re-emergence of mEGFR protein expression” value is on record as 24 h. Besides, the “affinity for Hsp90 higher than 17-AAG” value with Hsp90 is 50 fold. Further, the Akt maximal degradation with Akt is listed as at most 54%.
